{"source": "ChEMBL document CHEMBL4270576", "about": "“Discovery of a benzenesulfonamide-based dual inhibitor of microsomal prostaglandin E2 synthase-1 and 5-lipoxygenase that favorably modulates lipid mediator biosynthesis in inflammation” (Eur J Med Chem, 2018)", "key": {"[1]": {"target": "T1, Cytosolic phospholipase A2 (Homo sapiens) (UniProt P47712)", "T1 sequence (whole entry)": "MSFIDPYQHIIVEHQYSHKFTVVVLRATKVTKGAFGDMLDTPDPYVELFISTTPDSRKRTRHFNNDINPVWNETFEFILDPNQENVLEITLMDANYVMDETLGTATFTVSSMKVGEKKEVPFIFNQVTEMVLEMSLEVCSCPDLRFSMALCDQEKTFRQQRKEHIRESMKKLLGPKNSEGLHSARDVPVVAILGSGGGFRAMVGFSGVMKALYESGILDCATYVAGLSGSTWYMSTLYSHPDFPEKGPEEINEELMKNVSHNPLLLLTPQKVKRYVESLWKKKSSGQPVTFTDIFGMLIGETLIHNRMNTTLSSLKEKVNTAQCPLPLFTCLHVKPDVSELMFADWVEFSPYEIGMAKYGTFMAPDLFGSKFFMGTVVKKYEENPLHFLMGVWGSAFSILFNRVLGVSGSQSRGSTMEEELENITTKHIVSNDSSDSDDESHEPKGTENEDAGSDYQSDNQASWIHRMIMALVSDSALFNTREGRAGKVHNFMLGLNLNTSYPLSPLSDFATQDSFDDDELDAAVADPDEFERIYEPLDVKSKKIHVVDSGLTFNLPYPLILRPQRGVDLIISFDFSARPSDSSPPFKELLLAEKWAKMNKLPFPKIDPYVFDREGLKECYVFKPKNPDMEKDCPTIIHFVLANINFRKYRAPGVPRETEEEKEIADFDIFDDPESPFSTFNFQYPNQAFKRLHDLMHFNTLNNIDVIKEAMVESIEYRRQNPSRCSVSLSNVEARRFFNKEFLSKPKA", "assay": "Inhibition of cPLA2alpha-mediated [3H]-arachidonic acid release in Ca2+ ionophore A23187-stimulated human neutrophils at 10 uM preincubated for 15 mins followed by Ca2+ ionophore A23187 stimulation measured after 5 mins by scintillation counting method", "method_in_brief": "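Neutrophils (1 × 10^7) labelled with 5 nM [3H]-AA for 120 min at 37 °C, washed with fatty-acid-free BSA buffer, pre-incubated 15 min at 37 °C with compound or 0.1% DMSO, then stimulated with 2.5 µM A23187 for 5 min. Released [3H]-AA in supernatant counted by liquid scintillation; n=3-4.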"}, "[2]": {"test_system": "Mus musculus", "assay": "Antiinflammatory activity in zymosan induced CD-1 mouse model of inflammation assessed as reduction in leukocyte recruitment in air pouch at 10 mg/kg, ip preincubated for 30 mins followed by zymosan challenge and measured after 4 hrs by trypan blue staining-based burker's chamber method", "format": "functional, organism-based", "method_in_brief": "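Air pouch formed by s.c. injection of 2.5 mL sterile air in CD-1 mice; on day 6, 10 mg/kg i.p. (2% DMSO/saline) given 30 min before 1 ml 1% w/v zymosan into the pouch. After 4 h, exudate collected with 1 ml saline and centrifuged; leukocytes counted in Burker chamber; LTB4 in supernatant by ELISA (ng/mL). n=6 mice per group.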"}, "[3]": {"target": "T2, Polyunsaturated fatty acid 5-lipoxygenase (Homo sapiens) (UniProt P09917)", "T2 sequence (whole entry)": "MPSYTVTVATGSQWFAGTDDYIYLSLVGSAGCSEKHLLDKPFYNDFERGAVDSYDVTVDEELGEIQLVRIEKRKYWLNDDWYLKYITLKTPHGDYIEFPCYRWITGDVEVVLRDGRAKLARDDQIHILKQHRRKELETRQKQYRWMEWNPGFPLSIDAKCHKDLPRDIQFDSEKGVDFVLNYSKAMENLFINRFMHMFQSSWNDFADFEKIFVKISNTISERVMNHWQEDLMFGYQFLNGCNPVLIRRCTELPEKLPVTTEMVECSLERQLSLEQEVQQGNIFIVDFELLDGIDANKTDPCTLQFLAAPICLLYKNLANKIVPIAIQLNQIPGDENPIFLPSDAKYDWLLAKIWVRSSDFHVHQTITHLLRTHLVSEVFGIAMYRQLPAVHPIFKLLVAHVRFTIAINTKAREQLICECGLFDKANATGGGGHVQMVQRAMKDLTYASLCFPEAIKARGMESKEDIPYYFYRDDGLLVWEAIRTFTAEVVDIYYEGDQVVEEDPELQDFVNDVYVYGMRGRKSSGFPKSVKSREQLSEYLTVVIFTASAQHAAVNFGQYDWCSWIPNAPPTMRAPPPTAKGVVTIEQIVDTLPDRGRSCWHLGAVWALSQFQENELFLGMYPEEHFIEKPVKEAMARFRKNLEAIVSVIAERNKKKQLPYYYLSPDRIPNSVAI", "assay": "Inhibition of 5-LO in human M1 macrophages derived from LPS/IFNgamma-polarized human monocyte derived macrophages assessed as effect on 5-HETE level at 3 uM preincubated for 15 mins followed by Escherichia coli (O6:K2:H1) challenge for 90 mins by LC-MS/MS analysis", "parameters": "scale not given: the % may be the effect or the level left", "method_in_brief": "(§1)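 Monocytes differentiated 6 days with GM-CSF (20 ng/ml) in RPMI/10% FCS, then polarized 48 h with LPS 100 ng/ml plus IFN-γ 20 ng/ml (M1). Cells (2 × 10^6) in PBS with 1 mM CaCl2 pre-incubated 15 min at 37 °C with 3 µM compound or 0.1% DMSO, then E. coli O6:K2:H1 (1:50) for 90 min. Methanol with deuterated standards added; SPE; UPLC-MS/MS; expressed as % of vehicle.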"}, "[4]": {"target": "T3, Prostaglandin E synthase (Homo sapiens) (UniProt O14684)", "T3 sequence (whole entry)": "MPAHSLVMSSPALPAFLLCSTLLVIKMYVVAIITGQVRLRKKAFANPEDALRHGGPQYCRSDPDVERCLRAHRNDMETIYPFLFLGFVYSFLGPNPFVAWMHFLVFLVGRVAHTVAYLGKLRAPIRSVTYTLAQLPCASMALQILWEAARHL", "assay": "Inhibition of mPGES-1 in LPS/IFNgamma-differentiated human M1 macrophages assessed as effect on PGE2 level at 3 uM preincubated for 15 mins followed by Escherichia coli (O6:K2:H1) challenge for 90 mins by LC-MS/MS analysis", "parameters": "scale not given: the % may be the effect or the level left", "method_in_brief": "as §1"}, "[5]": {"target": "T2, Polyunsaturated fatty acid 5-lipoxygenase (Homo sapiens)", "assay": "Inhibition of 5-LO in human M1 macrophages derived from LPS/IFNgamma-polarized human monocyte derived macrophages assessed as effect on 5-HEPE level at 3 uM preincubated for 15 mins followed by Escherichia coli (O6:K2:H1) challenge for 90 mins by LC-MS/MS analysis", "parameters": "scale not given: the % may be the effect or the level left", "method_in_brief": "as §1"}}, "note": "Active and inactive are the calls of the source. The calls are words filed in the database; no cut-off is given here.", "data": [{"smiles": "O=C(O)c1ccc(N(Cc2cccc(OCc3ccccc3)c2)S(=O)(=O)c2ccc(-c3ccccc3)cc2)cc1", "values": [{"measurement": "inhibition", "setting": "[1]", "value": "inactive"}, {"measurement": "Activity", "setting": "[2]", "value": "Active"}, {"measurement": "Activity", "setting": "[3]", "value": 35, "unit": "%"}, {"measurement": "Activity", "setting": "[4]", "value": 72, "unit": "%"}, {"measurement": "Activity", "setting": "[5]", "value": 23, "unit": "%"}]}]}
